Measurements taken from ChEMBL document CHEMBL4330080, “Hydroxyazole scaffold-based Plasmodium falciparum dihydroorotate dehydrogenase inhibitors: Synthesis, biological evaluation and X-ray structural studies” (Eur J Med Chem, 2019).

What was measured:
[1] = molecular target: T1, Dihydroorotate dehydrogenase (Plasmodium falciparum, UniProt Q54A96); test: Inhibition of Plasmodium falciparum recombinant N-terminal His6-tagged DHODH (159-569 residues) expressed in Escherichia coli BL21(DE3) using DHO as substrate measured every min for 5 mins by DCPI dye-based photometric analysis
T1 sequence (Q54A96 whole entry): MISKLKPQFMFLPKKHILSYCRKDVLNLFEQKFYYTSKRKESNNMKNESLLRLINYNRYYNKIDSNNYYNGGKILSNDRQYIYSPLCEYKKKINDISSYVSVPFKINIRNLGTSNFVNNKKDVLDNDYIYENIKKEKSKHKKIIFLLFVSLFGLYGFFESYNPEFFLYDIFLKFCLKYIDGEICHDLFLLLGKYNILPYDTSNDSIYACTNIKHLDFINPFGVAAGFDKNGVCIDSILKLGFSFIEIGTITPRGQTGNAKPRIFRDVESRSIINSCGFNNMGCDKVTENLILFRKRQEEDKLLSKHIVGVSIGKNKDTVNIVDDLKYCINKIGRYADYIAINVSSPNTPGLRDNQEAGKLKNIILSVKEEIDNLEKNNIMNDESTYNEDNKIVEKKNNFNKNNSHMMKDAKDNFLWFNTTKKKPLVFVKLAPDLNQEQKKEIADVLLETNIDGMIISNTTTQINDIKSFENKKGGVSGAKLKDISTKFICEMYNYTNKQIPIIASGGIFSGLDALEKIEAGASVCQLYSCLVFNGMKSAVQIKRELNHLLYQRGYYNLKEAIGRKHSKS
Method in brief: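 N-terminally truncated recombinant enzyme, His-tag IMAC then size exclusion purified, in 50 mM Tris/HCl pH 7.8, 150 mM KCl, 0.1% Triton X-100 with 60 μM DCIP and 20 μM decylubiquinone. Started with 200 μM DHO; initial rate from DCIP absorbance at 600 nm over the first 5 min. IC50 is mean ± SE of three experiments.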

[2] = Dissociation constant, pKa of the compound by potentiometric analysis; type: physicochemical
[3] = tested on: Plasmodium falciparum; test: Anti-plasmodial activity against synchronized ring stage Plasmodium falciparum 3D7 infected in human erythrocytes assessed as reduction in parasitemia after 48 hrs by Sybr Green I dye-based flow cytometric analysis; type: functional, organism-based; conditions: 3D7, 48 h
Method in brief: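 Parasites kept in O+ human erythrocytes in RPMI 1640 with HEPES pH 7.3, glutamine, glucose, gentamicin, 0.5mM hypoxanthine and 10% human serum, 4% hematocrit, 37°C in 1% O2/5% CO2. Sorbitol-synchronized rings; 1:2 serial dilutions from 300µM at 2% hematocrit, 1-2% parasitemia, 48h. SybrGreen I flow cytometry; triplicate points fitted to log[I] vs response for EC50.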

[4] = molecular target: Dihydroorotate dehydrogenase (quinone), mitochondrial (Homo sapiens, UniProt Q02127); test: Inhibition of human recombinant N-terminal GST-tagged DHODH (31 to 395 residues) expressed in Escherichia coli BL21(DE3) using DHO as substrate preincubated for 5 mins followed by substrate addition and measured for 5 mins by DCPI dye-based assay
Method in brief: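 GST-fused enzyme from E. coli, glutathione-affinity purified. Pre-incubated 5 min at 37°C in Tris buffer pH 8.0 with 100 μM coenzyme Q10, 50 μM DCIP and compounds (0.1% DMSO final). Started with 500 μM DHO; DCIP reduction followed at 650 nm over the first 5 min. IC50 is mean ± SE of three experiments.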

[5] = Cytotoxicity against African green monkey COS7 cells after 48 hrs by MTT assay; type: cell-based; conditions: chlorocebus aethiops, COS-7 cells
Method in brief: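 COS-7 cells in DMEM with 10% heat-inactivated FBS and gentamicin, 37°C, 5% CO2. Seeded at 10⁴ cells/well and left 16 h to adhere. Compounds added at several concentrations for 48 h. MTT added for 4 h, formazan dissolved in acidified Triton/isopropanol, OD read at 570 nm. CC50 from viability relative to control, given with 95% confidence interval of the fit.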

[6] = Selectivity ratio of IC50 for human recombinant DHODH to IC50 for Plasmodium falciparum recombinant DHODH

Chain of Dihydroorotate dehydrogenase (quinone), mitochondrial (Q02127 whole entry, the tested form may be a part): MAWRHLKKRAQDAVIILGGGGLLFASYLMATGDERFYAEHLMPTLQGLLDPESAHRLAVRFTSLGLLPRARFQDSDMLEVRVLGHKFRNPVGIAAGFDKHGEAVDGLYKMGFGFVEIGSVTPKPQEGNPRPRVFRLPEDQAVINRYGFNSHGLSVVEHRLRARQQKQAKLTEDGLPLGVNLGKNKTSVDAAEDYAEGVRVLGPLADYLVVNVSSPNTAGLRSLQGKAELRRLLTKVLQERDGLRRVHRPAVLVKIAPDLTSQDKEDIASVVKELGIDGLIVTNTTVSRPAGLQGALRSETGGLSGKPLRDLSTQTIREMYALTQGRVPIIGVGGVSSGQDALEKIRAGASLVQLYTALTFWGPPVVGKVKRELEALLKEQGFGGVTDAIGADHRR

For `Cc1c(C(=O)NCC(c2ccccc2)c2ccccc2)c(O)nn1C`, the IC50 [1] was > 250 µM and the pKa [2] was 6.54.

For `Cn1nc(O)c(C(=O)O)c1COc1cccc(C(F)(F)F)c1`, the IC50 [1] was 2.8 µM, the EC50 [3] was 40.7 µM and the IC50 [4] was ≥ 200 µM. It also gave a CC50 at 48 h [5] of 167 µM.

For `Cn1nc(OCc2ccccc2)c(C(=O)O)c1COc1ccccc1`, the IC50 [1] was > 250 µM.

In the case of `O=C(NCC(c1ccccc1)c1ccccc1)c1nsnc1O`, the IC50 [1] is reported as 12 µM, the pKa [2] is reported as 3.72 and the EC50 [3] is reported as 35.9 µM. For the same compound, the IC50 [4] was > 200 µM and the CC50 at 48 h [5] was 190 µM.

For `Cn1nc(O)c(C(=O)O)c1CNc1ccccc1`, the Ratio IC50 [6] was > 16, the IC50 [1] was 16 µM and the IC50 [4] was > 250 µM.

With `O=C(NCC(c1ccccc1)c1ccccc1)c1nonc1O` the Ratio IC50 [6] was > 3, the IC50 [1] was 75 µM and the pKa [2] was 3.33. For the same compound, the IC50 [4] was > 200 µM.

For `CN(Cc1c(C(=O)O)c(O)nn1C)c1ccccc1`, the Ratio IC50 [6] was > 10, the IC50 [1] was 23 µM and the IC50 [4] was > 250 µM.

For `Cn1cc(C(=O)NCC(c2ccccc2)c2ccccc2)c(O)n1`, the IC50 [1] was > 250 µM and the pKa [2] was 6.42.

For `Cn1nc(O)c(C(=O)O)c1CSc1ccccc1`, the Ratio IC50 [6] was > 10, the IC50 [1] was 25 µM and the IC50 [4] was > 250 µM.

With `Cn1nc(OCC2CC2)c(C(=O)O)c1COc1ccccc1` the IC50 [1] was > 250 µM.

In the case of `Cn1nc(O)c(C(N)=O)c1COc1ccccc1`, the IC50 [1] is reported as > 250 µM.

In the case of `CCOc1nn(C)c(COc2ccccc2)c1C(=O)O`, the IC50 [1] is reported as > 250 µM.

With `Cn1nc(O)c(C(=O)O)c1COc1ccc(C(F)(F)F)cc1` the IC50 [1] was 5.3 µM, the EC50 [3] was 26.7 µM and the IC50 [4] was ≥ 200 µM. It also gave a CC50 at 48 h [5] of 152 µM.

For `O=C(NCc1ccccc1)c1nsnc1O`, the Ratio IC50 [6] was > 6, the IC50 [1] was 35 µM and the pKa [2] was 3.69. The IC50 [4] was > 200 µM.

With `CCOC(=O)c1c(O)nn(C)c1COc1ccccc1` the IC50 [1] was > 250 µM.

With `Cn1nc(O)c(C(=O)O)c1COc1ccccc1` the Ratio IC50 [6] was > 13, the IC50 [1] was 19 µM and the IC50 [4] was > 250 µM.
